Target: T1, Mycobacterial beta-ketoacyl-[acyl-carrier-protein] synthase III (Mycobacterium tuberculosis, UniProt P9WNG3)
T1 sequence (P9WNG3 whole entry): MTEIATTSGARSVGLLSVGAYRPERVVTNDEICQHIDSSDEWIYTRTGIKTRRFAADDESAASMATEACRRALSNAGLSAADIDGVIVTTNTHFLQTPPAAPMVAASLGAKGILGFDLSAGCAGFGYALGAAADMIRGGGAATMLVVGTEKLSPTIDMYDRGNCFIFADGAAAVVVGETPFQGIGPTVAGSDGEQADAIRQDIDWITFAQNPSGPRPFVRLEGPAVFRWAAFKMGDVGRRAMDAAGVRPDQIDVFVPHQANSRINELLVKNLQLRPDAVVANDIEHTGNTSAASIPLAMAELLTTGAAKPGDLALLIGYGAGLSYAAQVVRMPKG
Assay: In vitro inhibitory activity against the recombinant Mycobacterium tuberculosis Beta-ketoacyl-ACP synthase III mtFabH condensing enzyme.
Set-up: species or system H37Rv
Summary of the method: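 Direct end-point scintillation proximity assay with E. coli-expressed recombinant mtFabH (1.0 nM), biotinylated malonyl-ecACP, and myristoyl-CoA in 100 mM sodium phosphate with 0.01% CHAPS and 1 mM DTT. Compounds in DMSO were tested from 500 down to 0.98. After a 5-min 30 °C preincubation, [3H]myristoyl-CoA was added and reacted 20 min at 30 °C. Ethanol quench, streptavidin beads, bead-bound radioactivity counted, IC50 derived.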

| SMILES | IC50 [µM] |
| --- | --- |
| CC1=C(O)C(C)(Cc2cc(F)cc(F)c2)SC1=O (configuration not stated) | 263 |
| CC1=C(O)C(C)(Cc2ccc(-c3ccc(CO)cc3)cc2)SC1=O (configuration not stated) | 19 |
| CC1=C(O)C(C)(Cc2ccc(-c3ccc(C=O)cc3)cc2)SC1=O (configuration not stated) | 29 |
| COc1cccc(CC2(C)SC(O)=C(C)C2=O)c1 (configuration not stated) | > 500 |
| CC1=C(O)C(C)(Cc2ccc(-c3ccc(C(C)(C)C)cc3)cc2)SC1=O (configuration not stated) | 25 |
| CC1=C(O)C(C)(Cc2ccc(-c3ccc(C)cc3)cc2)SC1=O (configuration not stated) | 52 |
| CC1=C(O)C(C)(Cc2ccccc2)SC1=O (configuration not stated) | > 250 |
| CC1=C(O)C(C)(Cc2ccc(I)cc2)SC1=O (configuration not stated) | 153 |
| CC(=O)Nc1cccc(-c2ccc(CC3(C)SC(O)=C(C)C3=O)cc2)c1 (configuration not stated) | 119 |
| CC1=C(O)C(C)(Cc2ccc(-c3ccc(COCc4ccccc4)cc3)cc2)SC1=O (configuration not stated) | 17 |
| CC1=C(O)C(C)(Cc2ccc(F)cc2F)SC1=O (configuration not stated) | 246 |
| CC1=C(O)C(C)(Cc2cccc(Oc3ccccc3)c2)SC1=O (configuration not stated) | 52 |
| CC1=C(O)C(C)(Cc2cccc(-c3ccccc3)c2)SC1=O (configuration not stated) | 215 |
| COc1ccc(CC2(C)SC(O)=C(C)C2=O)cc1 (configuration not stated) | 155 |
| CC1=C(O)C(C)(Cc2ccc(C(C)(C)C)cc2)SC1=O (configuration not stated) | 43 |
| CC1=C(O)C(C)(Cc2ccc(-c3ccccc3)cc2)SC1=O (configuration not stated) | 51 |
| CC1=C(O)C(C)(Cc2ccc(C)cc2)SC1=O (configuration not stated) | 112 |
